Where “and” joins values, the source holds several entries; their conditions need not be identical. Identical values can stand only once. Where no end group is shown, it is not given here.
Assays:
[1] = Ca^2+ association constants of chromophoric chelators; type: binding; conditions: 20 °C, 20 mM Tris-HCl pH 6.8, 100 mM NaCl
[2] = target: Lethocerus troponin C, F2 isoform (Lethocerus); experiment: other fluorescence titration
[3] = target: Lethocerus troponin C, F1 isoform (Lethocerus); experiment: other fluorescence titration
[4] = target: T1, F1 TnC (Lethocerus indicus, UniProt Q868D4); experiment: TnH peptide binding to F1 TnC by competition with melittin; conditions: 20 °C, 20 mM Tris-HCl pH 6.8, 100 mM NaCl
T1 sequence (Q868D4 1-158): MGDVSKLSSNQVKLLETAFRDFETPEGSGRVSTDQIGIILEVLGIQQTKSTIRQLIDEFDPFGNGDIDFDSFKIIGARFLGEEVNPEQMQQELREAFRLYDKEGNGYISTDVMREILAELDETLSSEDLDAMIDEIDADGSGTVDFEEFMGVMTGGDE
Method in brief: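 Competition assay: mixtures of melittin and F1 TnC were titrated with synthetic test peptides (TnH fragments; >95% HPLC, sequences MALDI-verified). Displacement was followed by melittin Trp fluorescence (excitation 280 nm, emission 290–400 nm). Conditions were 20 °C, 20 mM Tris-HCl pH 6.8, 100 mM NaCl, with 1 mM Ca2+, 5 mM Mg2+, or both.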

[5] = target: T1, F1 TnC; conditions: C lobe of F1 TnC, essentially Ca^2+ independent; cited from earlier work
[6] = target: T2, F2 TnC (Lethocerus indicus, UniProt Q868D3); experiment: TnH peptide binding to F2 TnC by competition with melittin; conditions: 20 °C, 20 mM Tris-HCl pH 6.8, 100 mM NaCl
T2 sequence (Q868D3 1-158): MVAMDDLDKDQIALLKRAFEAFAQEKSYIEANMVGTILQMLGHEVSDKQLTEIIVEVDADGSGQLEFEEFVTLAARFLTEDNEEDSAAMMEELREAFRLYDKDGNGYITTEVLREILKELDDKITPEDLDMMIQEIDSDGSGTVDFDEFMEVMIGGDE
Method in brief: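 Recombinant F2 TnC was expressed in E. coli BL21(DE3), purified on Ni-NTA, His-tag cleaved with TEV, then purified by gel filtration. Melittin (0.33 μM) plus F2 TnC (1.4 μM with 1 mM Ca2+) was titrated with synthetic test peptides (TnH fragments). Binding was read by melittin Trp fluorescence (excitation 280 nm, emission 290–400 nm) at 20 °C, pH 6.8 Tris/100 mM NaCl; Mg2+ was 5 mM.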

[7] = 1 mM Ca^2+ and 5 mM Mg^2+, competition with melittin
[8] = 5 mM Mg^2+, competition with melittin

With `O=C(O)CN(CC(=O)O)c1ccc(Br)cc1OCCOc1cc(Br)ccc1N(CC(=O)O)CC(=O)O` [5,5′-dibromo BAPTA] the “Equilibrium association constant for Ca^2+ (KCa)” value [1] was “(6.3 ± 0.5) × 10^5 M^−1”.
For `O=C(O)CN(CC(=O)O)c1ccccc1OCCOc1cc([N+](=O)[O-])ccc1N(CC(=O)O)CC(=O)O` [5-nitro BAPTA], the “Equilibrium association constant for Ca^2+ (KCa)” value [1] was “(4.1 ± 0.3) × 10^4 M^−1”.
With “Melittin from honey bee venom (from UniProt P01501 44-70) (peptide)” the Kd [2] was 840 nM and 190 nM and 770 nM and the Kd [3] was 41 nM and 8.3 nM and 32 nM.
In the case of “TnH(30−61) peptide of Lethocerus troponin H”, the Kd [3] is reported as 1.3 nM and 1.9 nM and 2.2 nM.
For “TnH(126−159) peptide of Lethocerus troponin H”, the Kd [3] was 12200 nM and 3700 nM and 9100 nM.
With “YDLNSQVNDLRGKFVKPTLKKVSKYENKFAKLQKK [TnH(126−159)]” the Kd ([4]; 1 mM Ca^2+) was 3700 ± 1100 nM, the Kd ([4]; 5 mM Mg^2+) was 9100 ± 3200 nM and the Kd ([4]; metal: none (0.2 mM EGTA)) was 12200 ± 3400 nM. For the same compound, the “Equilibrium dissociation constant range for F1 TnC” value [5] was “in the micromolar range”, the Kd [6, 7] was 3500 ± 800 nM and the Kd ([6]; 1 mM Ca^2+, competition with melittin 0.33 μM, F2 TnC 1.4 μM) was 3100 ± 800 nM. For the same compound, the Kd [6, 8] was 13500 ± 3500 nM.
For “YKAKKAKKGFMTPERKKKLRLLLRKKAAEELKK [TnH(30−61)]”, the Kd ([4]; 1 mM Ca^2+ and 5 mM Mg^2+) was 1.3 ± 0.4 nM, the Kd ([4]; 1 mM Ca^2+) was 0.9 ± 0.2 nM and the Kd ([4]; 5 mM Mg^2+) was 2.2 ± 0.4 nM. The Kd ([4]; metal: none (0.2 mM EGTA)) was 1.9 ± 0.6 nM, the “Equilibrium dissociation constant range for F1 TnC” value [5] was “in the nanomolar range” and the Kd ([6]; 1 mM Ca^2+ (holo), competition with melittin 0.33 μM, F2 TnC 1.4 μM) was 7.8 ± 0.15 nM. It also gave a Kd [6, 7] of 6.7 ± 0.9 nM and a Kd [6, 8] of 38.5 ± 5.2 nM.

— PMC3057471 (Biochemistry, 2011)
